Data set [1] can be described thus: Metabolic stability in mouse liver assessed as compound remaining at 3.7 MBq after 2 mins. It counts as ADME, tissue-based. Conditions: read-out: Stability. The essentials: (§1)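 Non-tumor-bearing mice received 3.7 MBq of the ¹⁸F tracer iv. Plasma and liver were collected at 2, 30 and 60 min and snap-frozen. Samples were extracted in ice-cold MeOH (liver homogenized), centrifuged at 4 °C, then dried, filtered and run on radio-HPLC. Parent fraction = parent peak over total chromatogram radioactivity; plasma extraction efficiency 83.5%. Mean of three studies per time point.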

The nature of data set [2]: Metabolic stability in mouse liver assessed as compound remaining at 3.7 MBq after 30 mins. It counts as ADME, tissue-based. Conditions: read-out: Stability. The essentials:
as §1

Data set [3] in a line: Metabolic stability in mouse liver assessed as compound remaining at 3.7 MBq after 60 mins. It counts as ADME, tissue-based. Conditions: read-out: Stability. The essentials:
as §1

A short description of data set [4]: Metabolic stability in mouse plasma assessed as compound remaining at 3.7 MBq after 2 mins. It counts as ADME, cell-free. Conditions: read-out: Stability. The essentials: as §1
Data set [5] can be described thus: Metabolic stability in mouse plasma assessed as compound remaining at 3.7 MBq after 30 mins. It counts as ADME, cell-free. Conditions: read-out: Stability. The essentials: as §1
Data set [6] is described as follows: Metabolic stability in mouse plasma assessed as compound remaining at 3.7 MBq after 60 mins. Conditions: read-out: Stability. The class given is ADME, cell-free. The essentials: as §1
Data set [7] is described as follows: Biodistribution in human A431 cell xenografted nu/nu BALB/c mouse plasma at 3.7 MBq after 60 mins. The class given is ADME, organism-based, A-431. As to conditions: in vivo, 1 h.
The subject of another data set is Blood. The experiment in a line: Biodistribution in human A431 cell xenografted nu/nu BALB/c mouse blood at 3.7 MBq after 60 mins. It counts as ADME, organism-based, A-431. As to conditions: in vivo, 1 h.
In another data set the test system is Heart. The experiment in a line: Biodistribution in human A431 cell xenografted nu/nu BALB/c mouse heart at 3.7 MBq after 60 mins. The class given is ADME, organism-based, A-431. Conditions: in vivo, 1 h.
Data set [8] in a line: Biodistribution in human A431 cell xenografted nu/nu BALB/c mouse tumor at 3.7 MBq after 60 mins. As to conditions: in vivo, 1 h. The class given is ADME, organism-based, Neoplasm, A-431.
The next data set concerns Muscle tissue. The data set is described as follows: Biodistribution in human A431 cell xenografted nu/nu BALB/c mouse muscle at 3.7 MBq after 60 mins. The class given is ADME, organism-based, A-431. As to conditions: in vivo, 1 h.
Another data set relates to Bone. The experiment in a line: Biodistribution in human A431 cell xenografted nu/nu BALB/c mouse bone at 3.7 MBq after 60 mins. It counts as ADME, organism-based, Bone element, A-431. As to conditions: in vivo, 1 h.
The test system of the next data set is Brain. The experiment in a line: Biodistribution in human A431 cell xenografted nu/nu BALB/c mouse brain at 3.7 MBq after 60 mins. It counts as ADME, organism-based, A-431. As to conditions: in vivo, 1 h.
The subject of the next data set is Lung. The data set is described as follows: Biodistribution in human A431 cell xenografted nu/nu BALB/c mouse lung at 3.7 MBq after 60 mins. The class given is ADME, organism-based, A-431. Conditions: in vivo, 1 h.
Data set [9] in a line: Biodistribution in human A431 cell xenografted nu/nu BALB/c mouse liver at 3.7 MBq after 60 mins. The class given is ADME, organism-based, A-431. As to conditions: in vivo, 1 h.
The nature of data set [10]: Biodistribution in human A431 cell xenografted nu/nu BALB/c mouse gallbladder at 3.7 MBq after 60 mins. The class given is ADME, organism-based, Gall bladder, A-431. As to conditions: in vivo, 1 h.
The subject of data set [11] is Stomach. The experiment in a line: Biodistribution in human A431 cell xenografted nu/nu BALB/c mouse full stomach at 3.7 MBq after 60 mins. The class given is ADME, organism-based, A-431. As to conditions: in vivo, 1 h.
Data set [12] deals with Stomach. The experiment in a line: Biodistribution in human A431 cell xenografted nu/nu BALB/c mouse empty stomach at 3.7 MBq after 60 mins. The class given is ADME, organism-based, A-431. Conditions: in vivo, 1 h.
The subject of data set [13] is Duodenum. The experiment in a line: Biodistribution in human A431 cell xenografted nu/nu BALB/c mouse full duodenum at 3.7 MBq after 60 mins. The class given is ADME, organism-based, A-431. As to conditions: in vivo, 1 h.
The subject of data set [14] is Duodenum. The data set is described as follows: Biodistribution in human A431 cell xenografted nu/nu BALB/c mouse empty duodenum at 3.7 MBq after 60 mins. It counts as ADME, organism-based, A-431. As to conditions: in vivo, 1 h.
In data set [15] the test system is Jejunum. The data set is described as follows: Biodistribution in human A431 cell xenografted nu/nu BALB/c mouse full jejunum at 3.7 MBq after 60 mins. It counts as ADME, organism-based, A-431. As to conditions: in vivo, 1 h.
Data set [16] has as its system Jejunum. The data set is described as follows: Biodistribution in human A431 cell xenografted nu/nu BALB/c mouse empty jejunum at 3.7 MBq after 60 mins. It counts as ADME, organism-based, A-431. As to conditions: in vivo, 1 h.
Data set [17] is described as follows: Biodistribution in human A431 cell xenografted nu/nu BALB/c mouse full caecum at 3.7 MBq after 60 mins. It counts as ADME, organism-based, A-431. Conditions: in vivo, 1 h.
Data set [18] in a line: Biodistribution in human A431 cell xenografted nu/nu BALB/c mouse empty caecum at 3.7 MBq after 60 mins. The class given is ADME, organism-based, A-431. Conditions: in vivo, 1 h.
Data set [19] concerns Colon. The experiment in a line: Biodistribution in human A431 cell xenografted nu/nu BALB/c mouse full colon at 3.7 MBq after 60 mins. The class given is ADME, organism-based, A-431. As to conditions: in vivo, 1 h.
The subject of data set [20] is Colon. The data set is described as follows: Biodistribution in human A431 cell xenografted nu/nu BALB/c mouse empty colon at 3.7 MBq after 60 mins. It counts as ADME, organism-based, A-431. Conditions: in vivo, 1 h.
Another data set has as its system Spleen. The experiment in a line: Biodistribution in human A431 cell xenografted nu/nu BALB/c mouse spleen at 3.7 MBq after 60 mins. The class given is ADME, organism-based, A-431. Conditions: in vivo, 1 h.
Another data set concerns Kidney. The data set is described as follows: Biodistribution in human A431 cell xenografted nu/nu BALB/c mouse kidney at 3.7 MBq after 60 mins. The class given is ADME, organism-based, A-431. As to conditions: in vivo, 1 h.
A short description of data set [21]: Biodistribution in human A431 cell xenografted nu/nu BALB/c mouse urine at 3.7 MBq after 60 mins. It counts as ADME, organism-based, A-431. As to conditions: in vivo, 1 h.
Data set [22] deals with Epidermal growth factor receptor (Homo sapiens, UniProt P00533). The data set is described as follows: Inhibition of EGFR autophosphorylation in human A431 cells. The class given is cell-based, A-431.
Epidermal growth factor receptor, sequence (P00533 whole entry): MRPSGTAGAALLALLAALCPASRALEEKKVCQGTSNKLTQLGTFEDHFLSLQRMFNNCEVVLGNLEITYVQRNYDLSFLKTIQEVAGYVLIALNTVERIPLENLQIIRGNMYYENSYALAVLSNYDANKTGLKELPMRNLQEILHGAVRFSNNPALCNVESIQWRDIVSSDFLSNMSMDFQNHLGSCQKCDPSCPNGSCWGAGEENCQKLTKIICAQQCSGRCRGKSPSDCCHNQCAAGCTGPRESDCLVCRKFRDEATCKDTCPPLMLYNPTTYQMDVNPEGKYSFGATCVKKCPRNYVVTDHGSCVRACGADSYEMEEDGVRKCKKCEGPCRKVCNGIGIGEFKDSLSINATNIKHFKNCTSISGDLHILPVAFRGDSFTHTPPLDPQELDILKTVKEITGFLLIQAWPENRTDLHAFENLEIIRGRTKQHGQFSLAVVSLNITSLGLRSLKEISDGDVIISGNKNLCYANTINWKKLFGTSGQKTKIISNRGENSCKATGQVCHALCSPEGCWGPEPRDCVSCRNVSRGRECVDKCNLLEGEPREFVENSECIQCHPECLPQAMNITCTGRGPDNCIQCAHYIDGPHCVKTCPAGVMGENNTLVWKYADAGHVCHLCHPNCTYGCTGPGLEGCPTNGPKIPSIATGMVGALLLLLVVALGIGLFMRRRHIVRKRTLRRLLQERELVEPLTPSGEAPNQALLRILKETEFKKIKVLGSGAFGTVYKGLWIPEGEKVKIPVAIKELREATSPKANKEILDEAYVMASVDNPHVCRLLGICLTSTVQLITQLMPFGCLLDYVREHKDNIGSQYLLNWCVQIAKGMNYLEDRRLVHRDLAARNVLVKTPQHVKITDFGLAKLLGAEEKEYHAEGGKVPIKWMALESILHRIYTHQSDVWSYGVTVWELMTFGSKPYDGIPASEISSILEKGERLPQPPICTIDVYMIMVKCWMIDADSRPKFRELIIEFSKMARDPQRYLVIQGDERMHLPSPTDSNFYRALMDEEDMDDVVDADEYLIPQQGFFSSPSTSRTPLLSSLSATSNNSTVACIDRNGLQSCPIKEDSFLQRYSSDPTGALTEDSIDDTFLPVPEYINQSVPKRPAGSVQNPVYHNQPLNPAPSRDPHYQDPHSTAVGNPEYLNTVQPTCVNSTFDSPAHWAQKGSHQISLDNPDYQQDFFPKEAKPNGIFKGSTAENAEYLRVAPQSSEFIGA

Where only a bound is given, the exact number is not on record here.

With `CCOc1cc2ncc(C#N)c(Nc3ccc(F)c(Cl)c3)c2cc1NC(=O)/C=C/CNCc1cn(CCF)nn1`, the remaining at 2 min in [1] came out at 95%; in data set [4], 98.9%. Also, the results for the remaining at 0.5 h in data set [2] and in [5] were 85.1% and 62.8%, respectively. The remaining at 1 h in data set [3] turned out to be 75.5%; in [6], 49.8%. The Drug uptake in data set [7] was determined as 0.027 % ID/g; with Blood it was 0.022 % ID/g; in the data set with Heart it was 0.041 % ID/g; in data set [8], 0.082 % ID/g; in the data set with Muscle tissue, 0.018 % ID/g; in the data set with Bone, 0.031 % ID/g. Also, the Drug uptake with Brain stood at 0.006 % ID/g; in the data set on Lung, 0.138 % ID/g; in data set [9], 0.392 % ID/g; in data set [10], 8.561 % ID/g; in the data set on Stomach [11], 1.341 % ID/g; in the data set with Stomach [12] it was 0.215 % ID/g. The Drug uptake was 1.987 % ID/g with Duodenum [13]; 1.453 % ID/g with Duodenum [14]; 0.489 % ID/g in the data set on Jejunum [15]; 0.344 % ID/g with Jejunum [16]; 0.161 % ID/g in data set [17]; 0.068 % ID/g in [18]. The Drug uptake in the data set with Colon [19] is recorded as 0.236 % ID/g; in the data set on Colon [20], 0.197 % ID/g; in the data set on Spleen, 0.211 % ID/g; with Kidney, 0.711 % ID/g; in [21], 0.151 % ID/g.
`Nc1cc2ncnc(Nc3cccc(Br)c3)c2cc1N` had a half-maximal inhibitory concentration (IC50) in data set [22] above 1 µM.
